Source: ChEMBL document CHEMBL4689842, “EUbOPEN Chemogenomics Library wave 1” (2021)

What was measured:
Assay type in all cases: toxicity, cell-based
HEK-293T [1] = test: Multiplex assay against HEK293T; conditions: human;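 as to Population Tubulin-Different-Phenotype (%): share of the cells with healthy nuclei that show this phenotype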
Outline: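 Live cells were stained at seeding with Hoechst33342, BioTracker Green Microtubule Cytoskeleton Dye, MitoTracker Red and Annexin V Alexa Fluor 680. Following compound addition, they were imaged on a CQ1 microscope at 37°C and 5% CO2 and gated by CellPathfinder machine learning into Hoechst high-intensity objects or normal cells, with normal cells split into healthy, pyknosed or fragmented nuclei and pyknosed cells into mitotic or apoptotic. Tubulin, mitochondrial-mass and membrane-permeability phenotypes are per cents of healthy-nucleus cells.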

HEK-293T [2] = test: Incucyte cell viability with HEK293T; conditions: human, 10 µM, compound concentration 10 uM; also: filed as whole numbers so only -1 and 0 and 1 occur
Fibroblast = test: Incucyte cell viability with human fibroblast; conditions: 10 µM, compound concentration 10 uM; also: filed as whole numbers so only -1 and 0 and 1 occur
[3] = 12 h, 1 µM, compound concentration 1 uM, replicate 1
[4] = 12 h, 1 µM, compound concentration 1 uM, replicate 2
[5] = 12 h, 10 µM, compound concentration 10 uM, replicate 1
[6] = 12 h, 10 µM, compound concentration 10 uM, replicate 2
[7] = 24 h, 1 µM, compound concentration 1 uM, replicate 1
[8] = 24 h, 1 µM, compound concentration 1 uM, replicate 2
[9] = 24 h, 10 µM, compound concentration 10 uM, replicate 1
[10] = 24 h, 10 µM, compound concentration 10 uM, replicate 2
[11] = 6 h, replicate number 1, timepoint 6 hours
[12] = 12 h, replicate number 1, timepoint 12 hours
[13] = 18 h, replicate number 1, timepoint 18 hours
[14] = 24 h, replicate number 1, timepoint 24 hours

## c1ccc2oc(-c3csc(C4CCN(Cc5nc6ncccc6[nH]5)CC4)n3)cc2c1
HEK-293T [1]; [3]
  Population Apoptotic (%): 23%
  Population Fragmented Nuclei (%): 23%
  Population Healthy Nuclei (%): 39%
  Population Hoechst High Intensity Objects (%): 19%
  Population Membrane Permeable-Phenotype (%): 5%
  Population Mitochondria Different-Phenotype (%): 5%
  Population Mitotic Cells (%): 76%
  Population Normal (%): 80%
  Population Pyknosed Nuclei (%): 37%
  Population Tubulin-Different-Phenotype (%): 7%
  Total Cell Count: 599
HEK-293T [1]; [4]
  Population Apoptotic (%): 13%
  Population Fragmented Nuclei (%): 4%
  Population Healthy Nuclei (%): 83%
  Population Hoechst High Intensity Objects (%): 4%
  Population Membrane Permeable-Phenotype (%): 1%
  Population Mitochondria Different-Phenotype (%): 21%
  Population Mitotic Cells (%): 86%
  Population Normal (%): 95%
  Population Pyknosed Nuclei (%): 11%
  Population Tubulin-Different-Phenotype (%): 13%
  Total Cell Count: 1174
HEK-293T [1]; [5]
  Population Apoptotic (%): 17%
  Population Fragmented Nuclei (%): 18%
  Population Healthy Nuclei (%): 54%
  Population Hoechst High Intensity Objects (%): 14%
  Population Membrane Permeable-Phenotype (%): 5%
  Population Mitochondria Different-Phenotype (%): 5%
  Population Mitotic Cells (%): 82%
  Population Normal (%): 85%
  Population Pyknosed Nuclei (%): 26%
  Population Tubulin-Different-Phenotype (%): 4%
  Total Cell Count: 511
HEK-293T [1]; [6]
  Population Apoptotic (%): 12%
  Population Fragmented Nuclei (%): 6%
  Population Healthy Nuclei (%): 86%
  Population Hoechst High Intensity Objects (%): 3%
  Population Membrane Permeable-Phenotype (%): 2%
  Population Mitochondria Different-Phenotype (%): 10%
  Population Mitotic Cells (%): 87%
  Population Normal (%): 96%
  Population Pyknosed Nuclei (%): 7%
  Total Cell Count: 1122
HEK-293T [1]; [7]
  Population Apoptotic (%): 20%
  Population Fragmented Nuclei (%): 21%
  Population Healthy Nuclei (%): 50%
  Population Hoechst High Intensity Objects (%): 15%
  Population Membrane Permeable-Phenotype (%): 8%
  Population Mitochondria Different-Phenotype (%): 10%
  Population Mitotic Cells (%): 79%
  Population Normal (%): 84%
  Population Pyknosed Nuclei (%): 28%
  Population Tubulin-Different-Phenotype (%): 13%
  Total Cell Count: 538
HEK-293T [1]; [8]
  Population Apoptotic (%): 15%
  Population Fragmented Nuclei (%): 5%
  Population Healthy Nuclei (%): 86%
  Population Hoechst High Intensity Objects (%): 6%
  Population Membrane Permeable-Phenotype (%): 4%
  Population Mitochondria Different-Phenotype (%): 12%
  Population Mitotic Cells (%): 84%
  Population Normal (%): 93%
  Population Pyknosed Nuclei (%): 7%
  Population Tubulin-Different-Phenotype (%): 30%
  Total Cell Count: 1346
HEK-293T [1]; [9]
  Population Apoptotic (%): 16%
  Population Fragmented Nuclei (%): 20%
  Population Healthy Nuclei (%): 60%
  Population Hoechst High Intensity Objects (%): 15%
  Population Membrane Permeable-Phenotype (%): 7%
  Population Mitochondria Different-Phenotype (%): 5%
  Population Mitotic Cells (%): 83%
  Population Normal (%): 84%
  Population Pyknosed Nuclei (%): 19%
  Population Tubulin-Different-Phenotype (%): 7%
  Total Cell Count: 500
HEK-293T [1]; [10]
  Population Apoptotic (%): 5%
  Population Fragmented Nuclei (%): 11%
  Population Healthy Nuclei (%): 84%
  Population Hoechst High Intensity Objects (%): 3%
  Population Membrane Permeable-Phenotype (%): 6%
  Population Mitochondria Different-Phenotype (%): 2%
  Population Mitotic Cells (%): 95%
  Population Normal (%): 96%
  Population Pyknosed Nuclei (%): 3%
  Population Tubulin-Different-Phenotype (%): 9%
  Total Cell Count: 1653
HEK-293T [2]; [11]
  Growth Rate: 0
HEK-293T [2]; [12]
  Growth Rate: 0
HEK-293T [2]; [13]
  Growth Rate: 0
HEK-293T [2]; [14]
  Growth Rate: 0
Fibroblast; [11]
  Growth Rate: 0
Fibroblast; [12]
  Growth Rate: 0
Fibroblast; 12 h, replicate number 2, timepoint 12 hours
  Growth Rate: 1
Fibroblast; [13]
  Growth Rate: 0
Fibroblast; 18 h, replicate number 2, timepoint 18 hours
  Growth Rate: 1
Fibroblast; [14]
  Growth Rate: 0
Fibroblast; 24 h, replicate number 2, timepoint 24 hours
  Growth Rate: 1
